Assay: Inhibition of Saccharomyces cerevisiae alpha-glucosidase using p-nitrophenyl-alpha-D-glucopyranoside as substrate preincubated for 15 mins
Summary of the method: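 Yeast enzyme at 0.6 U/mL in 0.1 M potassium phosphate buffer, pH 6.8. It was preincubated at 37 °C with test compound in water containing 0.5% DMSO. The reaction was started with 5.0 mM PNPG solution in the same buffer and incubated at 37 °C. It was stopped with 0.2 M Na2CO3 in phosphate buffer. Released p-nitrophenol was read at 405 nm, with IC50 as the output.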

Question: With COc1cc(O[C@@H]2O[C@H](CO[C@@H]3OC[C@@H](O)[C@H](O)[C@H]3O)[C@@H](O)[C@H](O)[C@H]2O)c2c(=O)c3c(OC)c(O)ccc3oc2c1OC as the compound, how does the IC50 read?
Answer: Its IC50 is 1500 µM.

Question: With COc1cc(O[C@@H]2O[C@H](CO[C@@H]3OC[C@@H](O)[C@H](O)[C@H]3O)[C@@H](O)[C@H](O)[C@H]2O)c2c(=O)c3c(OC)c(OC)ccc3oc2c1OC as the compound, how does the IC50 read?
Answer: Its IC50 is 383 µM.

Question: Which IC50 does the source give for COc1cc(O[C@@H]2O[C@H](CO)[C@@H](O)[C@H](O)[C@H]2O)c2c(=O)c3c(OC)c(O)ccc3oc2c1O here?
Answer: The IC50 was 701 µM.

Question: For COc1cc(O[C@@H]2O[C@H](CO[C@@H]3OC[C@@H](O)[C@H](O)[C@H]3O)[C@@H](O)[C@H](O)[C@H]2O)c2c(=O)c3c(OC)ccc(OC)c3oc2c1, which IC50 is on record?
Answer: Its IC50 is 360 µM.

Question: Which IC50 does the source give for COc1cc(O[C@@H]2O[C@H](CO[C@@H]3OC[C@@H](O)[C@H](O)[C@H]3O)[C@@H](O)[C@H](O)[C@H]2O)c2c(=O)c3c(OC)c(OC)cc(OC)c3oc2c1 here?
Answer: The IC50 was 371 µM.

Question: Which IC50 does the source give for COc1ccc(O)c2c(=O)c3c(O)cc(O[C@@H]4O[C@H](CO[C@@H]5OC[C@@H](O)[C@H](O)[C@H]5O)[C@@H](O)[C@H](O)[C@H]4O)c(OC)c3oc12 here?
Answer: Its IC50 is 184 µM.

Question: Which IC50 does the source give for COc1cc(O[C@@H]2O[C@H](CO[C@@H]3O[C@H](CO)[C@@H](O)[C@H](O)[C@H]3O)[C@@H](O)[C@H](O)[C@H]2O)c2c(=O)c3cccc(OC)c3oc2c1 here?
Answer: The IC50 was 956 µM.

Question: For COc1cc(O[C@@H]2O[C@H](CO[C@@H]3O[C@H](CO)[C@@H](O)[C@H](O)[C@H]3O)[C@@H](O)[C@H](O)[C@H]2O)c2c(=O)c3c(O)ccc(OC)c3oc2c1, which IC50 is on record?
Answer: The IC50 was 693 µM.

Question: With COc1cc(O)c2c(=O)c3c(O)c(O[C@@H]4O[C@H](CO)[C@@H](O)[C@H](O)[C@H]4O[C@@H]4O[C@@H](C)[C@H](O)[C@@H](O)[C@H]4O)ccc3oc2c1 as the compound, how does the IC50 read?
Answer: The IC50 was > 1720 µM.

Question: Which IC50 does the source give for COc1cc(O)c2c(=O)c3c(O[C@@H]4O[C@H](CO)[C@@H](O)[C@H](O)[C@H]4O)c(O[C@@H]4O[C@@H](C)[C@H](O)[C@@H](O)[C@H]4O)ccc3oc2c1 here?
Answer: The IC50 was 714 µM.

Question: For COc1cc(O[C@@H]2O[C@H](CO[C@@H]3OC[C@@H](O)[C@H](O)[C@H]3O)[C@@H](O)[C@H](O)[C@H]2O)c2c(=O)c3c(O)c(OC)ccc3oc2c1, which IC50 is on record?
Answer: The IC50 was 451 µM.

Question: Which IC50 does the source give for C[C@H]1O[C@H](O[C@H]2[C@H](O)[C@@H](O)[C@@H](O[C@H]3[C@H](O)[C@@H](O)C(O)O[C@@H]3CO)O[C@@H]2CO)[C@H](O)[C@@H](O)[C@@H]1N[C@H]1C=C(CO)[C@@H](O)[C@H](O)[C@H]1O (some centres undefined) [ACARBOSE] here?
Answer: Its IC50 is 627 µM.

Question: Which IC50 does the source give for O=c1c2cc(O)c(O)cc2oc2cc(O)c([C@@H]3O[C@H](CO)[C@@H](O)[C@H](O)[C@H]3O)c(O)c12 [MANGIFERIN] here?
Answer: The IC50 was 296 µM.

Question: With COc1cc(O)c2c(=O)c3c(O[C@@H]4O[C@H](CO)[C@@H](O)[C@H](O)[C@H]4O)ccc(O)c3oc2c1 [SWERTIANOLIN] as the compound, how does the IC50 read?
Answer: The IC50 was 126 µM.
